What is called Ki is a measure of affinity in units of concentration, obtained from inhibition or displacement.

Structures are written as SMILES. The source made the active and inactive calls. No cut-off for these calls is given here.

Test [1] has as its system Rattus norvegicus. In words: Calcium mobilization in vitamin-D deficient weanling Sprague-Dawley rat bone assessed as increase in serum calcium level at 32 to 70200 pmol, ip administered every 24 hrs for 4 consecutive days measured 24 hrs post last dose relative to vehicle treated control. The class given is functional, organism-based. A digest of the protocol:
(§1)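 Male weanling Sprague-Dawley rats were fed Diet 11 (0.47% Ca) + AEK oil for 1 week, then 0.02% Ca + AEK oil for 3 weeks, then 0.47% Ca for 1 week, then 0.02% Ca for 2 weeks. Dosing began in the last week on 0.02% Ca: four daily intraperitoneal doses. Serum calcium was measured in neck blood 24 h after the last dose and expressed as the difference from vehicle controls. Mean ± SEM of 6 values.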
In general terms: Calcium assays in cells follow changes in intracellular calcium, usually with a dye or a luminescent sensor.

In test [2] the test system is Rattus norvegicus. Kind of test: Calcium mobilization in vitamin-D deficient weanling Sprague-Dawley rat intestine assessed as increase in serosal/mucosal calcium level at 32 to 7020 pmol, ip administered every 24 hrs for 4 consecutive days measured 24 hrs post last dose by everted gut sac method relative to vehicle treated control. The class given is functional, organism-based.

Test [3] has as its system Rattus norvegicus. Kind of test: Calcium mobilization in vitamin-D deficient weanling Sprague-Dawley rat bone assessed as increase in serum calcium level at 32 to 35100 pmol, ip administered every 24 hrs for 4 consecutive days measured 24 hrs post last dose relative to vehicle treated control. The class given is functional, organism-based. A digest of the protocol:
as §1

In test [4] the test system is HL-60. In words: Ratio of 1alpha,25-(OH)2D3 ED50 to compound ED50 for induction of human HL60 cell differentiation. The test is classed as functional. A digest of the protocol: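 HL-60 promyelocyte differentiation to monocytes was scored as the percentage of cells reducing nitro blue tetrazolium. ED50 is the concentration giving 50% maturation, from dose-response curves; the experiment was done twice in duplicate. The ratio is the average of 1α,25-(OH)2D3 ED50 over analogue ED50.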

The target of test [5] is T1, Vitamin D3 receptor (Rattus norvegicus) (UniProt P13053).
T1 sequence (whole entry): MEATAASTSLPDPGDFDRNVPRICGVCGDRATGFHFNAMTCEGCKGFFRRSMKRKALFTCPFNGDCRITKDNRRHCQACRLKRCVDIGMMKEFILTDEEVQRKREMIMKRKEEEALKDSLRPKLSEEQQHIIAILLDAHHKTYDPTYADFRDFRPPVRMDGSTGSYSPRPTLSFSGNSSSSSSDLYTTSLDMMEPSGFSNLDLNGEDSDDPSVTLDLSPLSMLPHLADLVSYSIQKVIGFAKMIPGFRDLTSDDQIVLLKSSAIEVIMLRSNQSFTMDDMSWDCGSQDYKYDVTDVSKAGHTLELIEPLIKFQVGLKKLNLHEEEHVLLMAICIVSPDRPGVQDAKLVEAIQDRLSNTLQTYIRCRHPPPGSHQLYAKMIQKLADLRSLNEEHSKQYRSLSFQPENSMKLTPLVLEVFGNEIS
Kind of test: Activation of VDR-mediated 24-hydroxylase transcription in rat osteosarcoma cells after 16 hrs by luciferase reporter gene assay. A general note: In a reporter assay the amount or activity of a reporter protein is the signal.

For a further test, the target named is T2, Vitamin D3 receptor (Rattus norvegicus, UniProt P13053).
T2 sequence (P13053 whole entry): T1 sequence (whole entry)
Kind of test: Displacement of [3H]-1alpha,25(OH)2D3 from recombinant rat VDR after overnight incubation by scintillation counting. A digest of the protocol:
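Competition assay using full-length recombinant rat VDR with radiolabeled 1α,25-(OH)2D3 at 1 nM. Ki was derived from dose-response curves using a Kd of 0.2 nM. Run in duplicate on two separate occasions.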

Test [6] has as its system HL-60. Kind of test: Induction of human HL60 cell differentiation after 4 days by NBT reduction assay. The class given is functional. The following applies: HL-60, 96 h, read-out: ED50 (the source's name).
Test [7] concerns Rattus norvegicus. Kind of test: Calcium mobilization in vitamin-D deficient weanling Sprague-Dawley rat intestine assessed as increase in serosal/mucosal calcium level at 32 to 35100 pmol, ip administered every 24 hrs for 4 consecutive days measured 24 hrs post last dose by everted gut sac method relative to vehicle treated control. The class given is functional, organism-based.

In test [8] the test system is Rattus norvegicus. Kind of test: Calcium mobilization in vitamin-D deficient weanling Sprague-Dawley rat intestine assessed as increase in serosal/mucosal calcium level at 32 to 2340 pmol, ip administered every 24 hrs for 4 consecutive days measured 24 hrs post last dose by everted gut sac method relative to vehicle treated control. The test is classed as functional, organism-based.

Test [9] has as its system Rattus norvegicus. In words: Calcium mobilization in vitamin-D deficient weanling Sprague-Dawley rat bone assessed as increase in serum calcium level at 32 to 2340 pmol, ip administered every 24 hrs for 4 consecutive days measured 24 hrs post last dose relative to vehicle treated control. The class given is functional, organism-based. A digest of the protocol: as §1

In the case of `C=C1/C(=C\C=C2/CCC[C@]3(C)[C@@H]([C@H](C)CCCC(C)(C)O)CC[C@@H]23)C[C@@H](O)C[C@@H]1O`, the outcome in the test on Rattus norvegicus [1] and with Rattus norvegicus [2] was Active.

Turning to `C=C1[C@H](O)CC(=C/C=C2\CCC[C@]3(C)[C@@H]([C@H](C)C(C)(C)CCC(C)(C)O)CC[C@@H]23)C[C@H]1O`, the outcome in the test with Rattus norvegicus [3] and in the test on Rattus norvegicus [7] was inactive. The “Ratio ED50” value in the test on HL-60 [4] was determined as 2.2. Besides, the ED50 in test [5] is 0.03 nM. The Ki at Vitamin D3 receptor came to 0.02 nM. For the same compound, in the test with HL-60 [6], the EC50 amounted to 0.9 nM.

In the case of `C=C1[C@H](O)CC(=C/C=C2\CCC[C@]3(C)[C@@H]([C@H](C)[C@H](C)CCC(C)(C)O)CC[C@@H]23)C[C@H]1O`, the result in the test on Rattus norvegicus [3] and in the test with Rattus norvegicus [7] was Active. In addition, the “Ratio ED50” value with HL-60 [4] came to 0.2. This compound also displayed an ED50 in [5] of 5 nM. The Ki at Vitamin D3 receptor amounted to 0.2 nM. Also, the EC50 in the test on HL-60 [6] amounted to 10 nM.

As for `C=C1[C@H](O)CC(=C/C=C2\CCC[C@]3(C)[C@@H]([C@H](C)[C@@H](C)CCC(C)(C)O)CC[C@@H]23)C[C@H]1O`, the result in the test on Rattus norvegicus [3] and in the test on Rattus norvegicus [7] was inactive. Further, the “Ratio ED50” value in the test with HL-60 [4] is 2.2. Moreover, in [5], the ED50 was 0.2 nM. In addition, on Vitamin D3 receptor, the Ki came to 0.1 nM. Besides, the EC50 in the test on HL-60 [6] was 0.9 nM.

For `C=C1[C@H](O)CC(=C/C=C2\CCC[C@]3(C)[C@@H]([C@@H](C)CCCC(C)(C)O)CC[C@@H]23)C[C@H]1O` [DP001], the “Ratio ED50” value in the test with HL-60 [4] is 25. This compound also yielded an ED50 in test [5] of 0.007 nM. The EC50 with HL-60 [6] was determined as 0.08 nM.

As to `C=C1[C@H](O)CC(=C/C=C2\CCC[C@]3(C)[C@@H]([C@@H](C)[C@@H](C)CCC(C)(C)O)CC[C@@H]23)C[C@H]1O`, the result in the test with Rattus norvegicus [3] and in the test on Rattus norvegicus [7] was Active. Also, the “Ratio ED50” value with HL-60 [4] is listed as 0.1. The compound also returned an ED50 in test [5] of 4 nM. On Vitamin D3 receptor, the Ki came out at 10 nM. Moreover, in the test on HL-60 [6], the EC50 came to 20 nM.

On to `C=C1[C@H](O)CC(=C/C=C2\CCC[C@]3(C)[C@@H]([C@@H](C)[C@H](C)CCC(C)(C)O)CC[C@@H]23)C[C@H]1O`, for which the outcome in the test with Rattus norvegicus [8] and with Rattus norvegicus [9] was Active. In the test on HL-60 [4], the “Ratio ED50” value came to 100. Moreover, the ED50 in [5] worked out at 0.007 nM. Also, the Ki at Vitamin D3 receptor came to 0.04 nM. Besides, the EC50 with HL-60 [6] was 0.02 nM.

In the case of `C=C1[C@H](O)CC(=C/C=C2\CCC[C@]3(C)[C@@H]([C@@H](C)C(C)(C)CCC(C)(C)O)CC[C@@H]23)C[C@H]1O`, the result in the test with Rattus norvegicus [3] and in the test with Rattus norvegicus [7] was inactive. In the test with HL-60 [4], the “Ratio ED50” value came to 2. For the same compound, the ED50 in test [5] came out at 0.6 nM. For the same compound, the Ki on Vitamin D3 receptor stood at 0.06 nM. In addition, the EC50 in the test on HL-60 [6] was found to be 1 nM.

Values taken from ChEMBL document CHEMBL2057133, “A 20S combined with a 22R configuration markedly increases both in vivo and in vitro biological activity of 1α,25-dihydroxy-22-methyl-2-methylene-19-norvitamin D3” (J Med Chem, 2012).
